Results collected from several papers.
Protocols differ between the studies behind these lines.
Effect on: cell growth or viability

C[C@H]1[C@H](C)CC[C@]2(C)CC[C@]3(C)C(=CC(=O)[C@@H]4[C@@]5(C)CC[C@@H](O)[C@](C)(C(=O)NCc6cn(-c7ccc(Br)cc7)nn6)[C@@H]5CC[C@]43C)[C@H]12  IC50 (HDF; MTT; 24 h): 117000 nM
N#Cc1ccc(-c2cc(CNc3cccc4cccnc34)on2)cc1  IC50 (HL-60; MTS; 72 h): 16500 nM
COc1cc(C(=O)c2nc(-c3ccsc3)c[nH]2)cc(OC)c1OC  IC50 (M14; MTS; 72 h): 48.5 nM
N#Cc1ccc(-c2cc(COc3cc(=O)oc4ccccc34)on2)cc1  IC50 (HL-60; MTS; 72 h): > 100000 nM
S=C(N/N=C/c1cccc2cc3ccccc3nc12)Nc1ccccc1  IC50 (SK-BR-3; MTT; 48 h): > 50000 nM
Cc1[nH]c2ccccc2c1CCNCc1ccc(/C=C/C(=O)NO)cc1  IC50 (MP41; ATP luminescence; 72 h): 14.3 nM
COc1ccc(Nc2ncnc3c2ncn3Cc2ccc(C(=O)NO)cc2)cc1  IC50 (U-266; MTT; 72 h): 1110 nM
COc1cc(C(=O)c2nc(-c3cccc4c3CC(=O)N4)c[nH]2)cc(OC)c1OC  IC50 (M14; MTS; 72 h): 9.5 nM
CC(=O)N1c2ccc(-c3ccc(C(=O)O)cc3)cc2[C@H](Nc2ccc(Cl)cc2)C[C@@H]1C  IC50 (MP41; ATP luminescence; 72 h): 154 nM
O=c1cc(OCc2cc(-c3ccccn3)no2)c2ccccc2o1  IC50 (HL-60; MTS; 72 h): > 100000 nM
C[C@H]1[C@H](C)CC[C@]2(C)CC[C@]3(C)C(=CC(=O)[C@@H]4[C@@]5(C)CC[C@@H](O)[C@](C)(C(=O)NCc6cn(-c7ccc(F)cc7)nn6)[C@@H]5CC[C@]43C)[C@H]12  IC50 (HDF; MTT; 24 h): 108000 nM
Clc1ccc(-c2cc(CNc3cccc4cccnc34)on2)c(Cl)c1  IC50 (HL-60; MTS; 72 h): 67100 nM
COc1cc(C(=O)c2nc(-c3cccc4[nH]nnc34)c[nH]2)cc(OC)c1OC  IC50 (M14; MTS; 72 h): 53.2 nM
Cc1noc(C)c1-c1cc(C(O)(c2ccccn2)c2ccccn2)c2nc(C3CC3)[nH]c2c1  IC50 (MP41; ATP luminescence; 72 h): 104 nM
C[C@H]1[C@H](C)CC[C@]2(C)CC[C@]3(C)C(=CC(=O)[C@@H]4[C@@]5(C)CC[C@@H](O)[C@](C)(C(=O)NCc6cn(-c7cccc(C(F)(F)F)c7)nn6)[C@@H]5CC[C@]43C)[C@H]12  IC50 (HDF; MTT; 24 h): 116000 nM
COc1ccc(N(C)c2nc(C)nc3ccccc23)cc1OCCCC(=O)NO  IC50 (MP41; ATP luminescence; 72 h): 84.4 nM
FC(F)(F)c1cc(OCc2cc(-c3ccc(Cl)cc3Cl)no2)c2ccccc2n1  IC50 (HL-60; MTS; 72 h): > 100000 nM
COc1ccc(-c2nc(N3CCOCC3)c3sc(CN(C)c4ncc(C(=O)NO)cn4)cc3n2)cn1  IC50 (MP41; ATP luminescence; 72 h): 5.96 nM
COc1cc(C(=O)c2nc(-c3cccc4[nH]ccc34)cs2)cc(OC)c1OC  IC50 (M14; MTS; 72 h): 4.5 nM
Cc1ccc(C(C)C)c(OC2=C(Cl)C(=O)c3ccccc3C2=O)c1  IC50 (SK-BR-3; MTT; 24 h): > 60 µg/mL
COc1cc(C(=O)c2nc(-c3cccc4cc[nH]c34)c[nH]2)cc(OC)c1OC  IC50 (M14; MTS; 72 h): 27.3 nM
C[C@H]1[C@H](C)CC[C@]2(C)CC[C@]3(C)C(=CC(=O)[C@@H]4[C@@]5(C)CC[C@@H](O)[C@](C)(C(=O)NCc6cn(-c7cccc(Br)c7)nn6)[C@@H]5CC[C@]43C)[C@H]12  IC50 (HDF; MTT; 24 h): 121000 nM
CC(C)CNC(=S)N/N=C/c1cccc2cc3ccccc3nc12  IC50 (SK-BR-3; MTT; 48 h): > 50000 nM
COc1cc(C(=O)c2nc(-c3cccc4[nH]ccc34)c[nH]2)cc2c1OCO2  IC50 (M14; MTS; 72 h): 3.6 nM
CNC(=S)N/N=C/c1cccc2cc3ccccc3nc12  IC50 (SK-BR-3; MTT; 48 h): 41800 nM
CC(=O)O[C@@]12CO[C@@H]1C[C@H](O)[C@@]1(C)C(=O)[C@H](O)C3=C(C)[C@@H](OC(=O)[C@H](O)[C@@H](NC(=O)OC(C)(C)C)c4ccccc4)C[C@@](O)([C@@H](OC(=O)c4ccccc4)[C@H]21)C3(C)C  IC50 (SK-BR-3; MTT; 24 h): > 50 µg/mL
COc1ccccc1-n1cc(CNC(=O)[C@@]2(C)[C@H](O)CC[C@@]3(C)[C@H]2CC[C@]2(C)[C@@H]3C(=O)C[C@@H]3[C@@H]4[C@@H](C)[C@H](C)CC[C@]4(C)CC[C@]32C)nn1  IC50 (HDF; MTT; 24 h): 105000 nM
O=C1C[C@@H](c2ccccc2)Oc2cc(O)cc(O)c21  IC50 (Vero; MTT; 72 h): 103000 nM
O=C(NO)c1ccc(Cn2cnc3c(Nc4ccc(Cl)cc4)ncnc32)cc1  IC50 (U-266; MTT; 72 h): 630 nM
Fc1ccc(NC(=S)N/N=C/c2cccc3cc4ccccc4nc23)cc1  IC50 (SK-BR-3; MTT; 48 h): > 50000 nM
Nc1ccccc1NC(=O)c1ccc(Cn2cnc3c(Nc4ccc(Cl)cc4)ncnc32)cc1  IC50 (U-266; MTT; 72 h): 330 nM
CC(=O)O[C@H]1C(=O)[C@@]2(C)[C@H]([C@H](OC(=O)c3ccccc3)[C@]3(O)C[C@H](OC(=O)[C@H](O)[C@@H](NC(=O)c4ccccc4)c4ccccc4)C(C)=C1C3(C)C)[C@]1(OC(C)=O)CO[C@@H]1C[C@@H]2O  IC50 (M14; MTS; 72 h): 0.2 nM
C/C(=N/NC(=O)c1cn(-c2ccccc2)nc1-c1ccc(F)cc1)c1c(O)cc(C)oc1=O  IC50 (Vero; MTT; 48 h): 191000 nM
CO[C@H]1[C@H](O[C@H]([C@H]2O[C@@H](n3ccc(=O)[nH]c3=O)[C@H](O)[C@@H]2O)[C@H](NCCCNC(=O)[C@@H](NC(=O)[C@@H](NC(=O)N[C@H](C(=O)O)C(C)C)[C@@H]2CCN=C(N)N2)[C@@H](OC(=O)CCCCCCCCCCCCN(O)C(=N)N)C(C)C)C(=O)O)O[C@H](CN)[C@H]1O  IC50 (SK-BR-3; WST-1): 590 nM
COc1ccc(-c2ccc3c(N4CCOC[C@@H]4C)nc(N4CCOC[C@@H]4C)nc3n2)cc1COC(=O)CCOCCOCCOCCONC(=O)c1ccc(F)c(F)c1Nc1ccc(I)cc1F  IC50 (D54; WST-1; 72 h): 327 nM
Nc1ccn([C@@H]2O[C@H](CO)[C@@H](O)C2(F)F)c(=O)n1  IC50 (MP41; ATP luminescence; 72 h): 76.9 nM
O=C(NO)c1ccc(Cn2cnc3c(Nc4ccc(F)c(Cl)c4)ncnc32)cc1  IC50 (U-266; MTT; 72 h): 1460 nM
C/C(=N/NC(=O)c1cn(-c2ccccc2)nc1-c1ccc(Br)cc1)c1c(O)cc(C)oc1=O  IC50 (Vero; MTT; 48 h): 192000 nM
NC1=NN(c2ccc([N+](=O)[O-])cc2[N+](=O)[O-])C(=O)C1N=Nc1ccccc1C(=O)O (stereo not drawn)  IC50 (Vero; MTT; 72 h): 54400 nM
